ChEMBL document CHEMBL1165950, “Design and synthesis of new potent anticancer pyrazoles with high FLT3 kinase inhibitory selectivity” (Bioorg Med Chem, 2010)

Tests used:
Assay type in all cases: functional
HT-29 [1] = test: Growth inhibition of human HT-29 cells after 48 hrs by sulforhodamine B assay; settings: HT-29, 48 h
How it was run: (§1)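 NCI 60-cell screen, five-dose mode. Cells grown in RPMI 1640 with 5% FBS and 2 mM L-glutamine and plated at 5000-40,000 cells/well according to doubling time. After 24 h preincubation, a Tz plate was TCA-fixed. Five concentrations (10-fold or 1/2 log dilutions) were applied for 48 h at 37 °C. SRB staining read at 515 nm. IC50 taken from [(Ti-Tz)/(C-Tz)]×100 = 50.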

UACC-62 [2] = test: Cytotoxicity against human UACC62 cells assessed as cell growth at 10 uM; settings: read-out: Activity
How it was run: (§2)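 NCI-60 screen: cells grown in RPMI 1640 with 5% FBS and 2 mM L-glutamine, plated at 5000–40,000 cells/well according to doubling time, and preincubated 24 h at 37 °C, 5% CO2. The single 10 µM dose (DMSO stock) was added, then incubated 48 h. Cells were TCA-fixed and stained with 0.4% SRB, read at 515 nm, and growth % calculated against time-zero and control plates.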

OVCAR-4 [3] = test: Growth inhibition of human OVCAR4 cells after 48 hrs by sulforhodamine B assay; settings: OVCAR-4, 48 h; how it was run: as §1
NCI-H23 [4] = test: Cytotoxicity against human NCI-H23 cells assessed as cell growth at 10 uM; settings: read-out: Activity; how it was run: as §2
OVCAR-3 [5] = test: Cytotoxicity against human OVCAR-3 cells assessed as cell growth at 100 nM after 48 hrs by sulforhodamine B assay; settings: OVCAR-3, 48 h, read-out: Activity
TK-10 = test: Cytotoxicity against human TK10 cells assessed as cell growth at 1 uM after 48 hrs by sulforhodamine B assay; settings: TK-10, 48 h, read-out: Activity
OVCAR-3 [6] = test: Cytotoxicity against human OVCAR-3 cells assessed as cell growth at 0.01 uM after 48 hrs by sulforhodamine B assay; settings: OVCAR-3, 48 h, read-out: Activity
BT-549 [7] = test: Cytotoxicity against human BT549 cells assessed as cell growth at 0.001 uM after 48 hrs by sulforhodamine B assay; settings: BT-549, 48 h, read-out: Activity
How it was run: (§3)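 NCI-60 five-dose screen. Cells were grown in RPMI 1640 with 5% FBS and 2 mM L-glutamine, plated at 5000–40,000 cells/well and preincubated for 24 h. Time-zero plates were TCA-fixed. DMSO-solubilized drug was added at five concentrations (10-fold or ½-log serial dilutions) for 48 h at 37 °C, 5% CO2. Cells were TCA-fixed, stained with 0.4% SRB and read at 515 nm. Percent growth used time-zero, control and test absorbances.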

T47D [8] = test: Cytotoxicity against human T47D cells assessed as cell growth at 10 uM; settings: read-out: Activity; how it was run: as §2
NCI-H460 = test: Cytotoxicity against human NCI-H460 cells assessed as cell growth at 0.01 uM after 48 hrs by sulforhodamine B assay; settings: NCI-H460, 48 h, read-out: Activity
MDA-MB-468 = test: Cytotoxicity against human MDA-MB-468 cells assessed as cell growth at 0.001 uM after 48 hrs by sulforhodamine B assay; settings: MDA-MB-468, 48 h, read-out: Activity
OVCAR-4 [9] = test: Cytotoxicity against human OVCAR4 cells assessed as cell growth at 1 uM after 48 hrs by sulforhodamine B assay; settings: OVCAR-4, 48 h, read-out: Activity
HOP-62 = test: Cytotoxicity against human HOP62 cells assessed as cell growth at 0.001 uM after 48 hrs by sulforhodamine B assay; settings: HOP-62, 48 h, read-out: Activity
HT-29 [10] = test: Cytotoxicity against human HT-29 cells assessed as cell growth at 0.001 uM after 48 hrs by sulforhodamine B assay; settings: HT-29, 48 h, read-out: Activity
786-0 = test: Cytotoxicity against human 786-0 cells assessed as cell growth at 100 nM after 48 hrs by sulforhodamine B assay; settings: 786-0, 48 h, read-out: Activity; how it was run: as §3
A549 [11] = test: Growth inhibition of human A549 cells after 48 hrs by sulforhodamine B assay; settings: A549, 48 h
How it was run: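 NCI five-dose SRB assay in RPMI 1640 with 5% FBS and 2 mM L-glutamine. Cells were preincubated 24 h, then exposed 48 h at 37 °C to five concentrations (10-fold or half-log serial dilutions from DMSO stocks). TCA fixation, SRB staining, and absorbance at 515 nm followed. IC50 was taken where [(Ti−Tz)/(C−Tz)]×100 = 50, with Tz as time-zero cell density.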

BT-549 [12] = test: Cytotoxicity against human BT549 cells assessed as cell growth at 10 uM; settings: read-out: Activity
How it was run: (§4)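 Single-dose NCI-60 screen at 10 µM. Cells were grown in RPMI 1640 with 5% FBS and 2 mM L-glutamine, then treated for 48 h at 37 °C. Protein was measured by SRB staining with absorbance at 515 nm. Percentage growth was recorded, and inhibition percentage was calculated as 100 minus growth percentage.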

NCI/ADR-RES [13] = test: Cytotoxicity against human NCI/ADR-RES cells assessed as cell growth at 0.001 uM after 48 hrs by sulforhodamine B assay; settings: read-out: Activity
KM12 [14] = test: Cytotoxicity against human KM12 cells assessed as cell growth at 0.001 uM after 48 hrs by sulforhodamine B assay; settings: KM12, 48 h, read-out: Activity
A549 [15] = test: Cytotoxicity against human A549 cells assessed as cell growth at 10 uM; settings: read-out: Activity; how it was run: as §4
OVCAR-5 = test: Growth inhibition of human OVCAR5 cells after 48 hrs by sulforhodamine B assay; settings: OVCAR-5, 48 h; how it was run: as §1
OVCAR-3 [16] = test: Cytotoxicity against human OVCAR-3 cells assessed as cell growth at 0.001 uM after 48 hrs by sulforhodamine B assay; settings: OVCAR-3, 48 h, read-out: Activity
NCI-H23 [17] = test: Cytotoxicity against human NCI-H23 cells assessed as cell growth at 1 uM after 48 hrs by sulforhodamine B assay; settings: NCI-H23, 48 h, read-out: Activity
A498 = test: Cytotoxicity against human A498 cells assessed as cell growth at 10 uM after 48 hrs by sulforhodamine B assay; settings: A498, 48 h, read-out: Activity; how it was run: as §3
UACC-62 [18] = test: Cytotoxicity against human UACC62 cells assessed as cell growth at 100 nM after 48 hrs by sulforhodamine B assay; settings: UACC-62, 48 h, read-out: Activity
NCI/ADR-RES [19] = test: Cytotoxicity against human NCI/ADR-RES cells assessed as cell growth at 10 uM after 48 hrs by sulforhodamine B assay; settings: read-out: Activity
T47D [20] = test: Cytotoxicity against human T47D cells assessed as cell growth at 0.01 uM after 48 hrs by sulforhodamine B assay; settings: read-out: Activity
KM12 [21] = test: Cytotoxicity against human KM12 cells assessed as cell growth at 0.01 uM after 48 hrs by sulforhodamine B assay; settings: KM12, 48 h, read-out: Activity
MDA-MB-231 = test: Cytotoxicity against human MDA-MB-231 cells assessed as cell growth at 0.01 uM after 48 hrs by sulforhodamine B assay; settings: MDA-MB-231, 48 h, read-out: Activity
[22] = read-out: LC50 (the source's name)

## COc1cc(C)cc(-c2c(-c3ccnc(-c4ccc(C(C)=O)cc4)c3)cnn2CC#N)c1
HT-29 [1]
  GI50: 3.21 µM
  TGI: > 100 µM
HT-29 [1]; [22]
  CC50: > 100 µM
UACC-62 [2]
  growth at 10 µM: 49.6%
OVCAR-4 [3]
  GI50: 5.13 µM
  TGI: > 100 µM
OVCAR-4 [3]; [22]
  CC50: > 100 µM
NCI-H23 [4]
  growth at 10 µM: 83.7%
OVCAR-3 [5]
  growth at 0.1 µM: 92%
TK-10
  growth at 1 µM: 43%
OVCAR-3 [6]
  growth at 0.01 µM: 106%
BT-549 [7]
  growth at 0.001 µM: 96%
T47D [8]
  growth at 10 µM: 45.6%
NCI-H460
  growth at 0.01 µM: 98%
MDA-MB-468
  growth at 0.001 µM: 92%
OVCAR-4 [9]
  growth at 1 µM: 27%
HOP-62
  growth at 0.001 µM: 94%
HT-29 [10]
  growth at 0.001 µM: 110%
786-0
  growth at 0.1 µM: 88%
A549 [11]
  GI50: 3.68 µM
  LC50: > 100 µM
  TGI: > 100 µM
BT-549 [12]
  growth at 10 µM: 60%
NCI/ADR-RES [13]
  growth at 0.001 µM: 95%
KM12 [14]
  growth at 0.001 µM: 100%
A549 [15]
  growth at 10 µM: 91.4%
OVCAR-5
  GI50: > 100 µM
  TGI: > 100 µM
OVCAR-5; [22]
  CC50: > 100 µM
OVCAR-3 [16]
  growth at 0.001 µM: 103%
NCI-H23 [17]
  growth at 1 µM: 19%
A498
  growth at 10 µM: 27%
UACC-62 [18]
  growth at 0.1 µM: 89%
NCI/ADR-RES [19]
  growth at 10 µM: 11%
T47D [20]
  growth at 0.01 µM: 92%
KM12 [21]
  growth at 0.01 µM: 97%
MDA-MB-231
  growth at 0.01 µM: 95%
